Measurements reported in ChEMBL document CHEMBL1137404, “Enzyme specific activation of benzoquinone ansamycin prodrugs using HuCC49DeltaCH2-beta-galactosidase conjugates” (J Med Chem, 2006).
pIC50: −log10 of the molar value. Calls of active or inactive are those of the source. The rule behind the calls is not given here.

What was measured:
LS174T [1] = assay: Cytotoxicity against human LS174T cells by MTS assay; format: functional, cell-based
Method in brief: (§1)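 LS174T cells (2,000−5,000/well) grown 24 h, then given 1 h with PBS, enzyme-only staining buffer or antibody-enzyme conjugate (2 units) and washed three to five times. Compound added at 0−25 μM for 72 h.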

LS174T [2] = assay: Induction of Hsp90-mediated AKT degradation in human LS174T cells in absence of HuCC49deltaCH2-beta galactosidase by Western blotting at 2 uM; format: functional
Method in brief: (§2)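 LS174T cells at 50−70% confluence given 1 h with free β-galactosidase or antibody-enzyme conjugate in PBS with 2% FBS, washed, then exposed 24 h to 2 or 10 μM compound. Lysates (30 μg) run on 10% SDS-PAGE and blotted for AKT and β-actin by ECL. AKT expressed as Akt:β-actin ratio relative to control (100%).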

LS174T [3] = assay: Cytotoxicity against human LS174T cells in presence of HuCC49deltaCH2-beta galactosidase conjugate by MTS assay; format: functional, cell-based; method in brief: as §1
LS174T [4] = assay: Induction of Hsp90-mediated AKT degradation in human LS174T cells after 1 hr in presence of HuCC49deltaCH2-beta galactosidase conjugate by Western blotting; format: functional; method in brief: as §2
LS174T [5] = assay: Induction of Hsp90-mediated AKT degradation in human LS174T cells in presence of HuCC49deltaCH2-beta galactosidase conjugate by Western blotting at 2 uM; format: functional; method in brief: as §2
LS174T [6] = assay: Induction of Hsp90-mediated AKT degradation in human LS174T cells in presence of HuCC49deltaCH2-beta galactosidase conjugate by Western blotting at 10 uM; format: functional; method in brief: as §2
LS174T [7] = assay: Induction of Hsp90-mediated AKT degradation in human LS174T cells in absence of HuCC49deltaCH2-beta galactosidase by Western blotting at 10 uM; format: functional; method in brief: as §2

| Compound | pIC50 (LS174T [1]) | Activity (LS174T [2]) | pIC50 (LS174T [3]) | Activity (LS174T [4]) [%] | Activity (LS174T [5]) [%] | Activity (LS174T [6]) [%] | Activity (LS174T [7]) [%] |
| --- | --- | --- | --- | --- | --- | --- | --- |
| COC1=C2C[C@@H](C)C[C@H](OC)[C@H](O)[C@@H](C)/C=C(\C)[C@H](OC(N)=O)[C@@H](OC)/C=C\C=C(/C)C(=O)NC(=CC1=O)C2=O [GELDANAMYCIN] | 6.35 |  |  |  |  |  |  |
| CO[C@H]1/C=C\C=C(/C)C(=O)NC2=CC(=O)C(NCCO[C@@H]3O[C@H](CO)[C@H](O)[C@H](O)[C@H]3O)=C(C[C@@H](C)C[C@H](OC)[C@H](O)[C@@H](C)/C=C(\C)[C@@H]1OC(N)=O)C2=O | < 4.60 | inactive | 5.95 | 70 |  |  |  |
| CO[C@H]1/C=C\C=C(/C)C(=O)NC2=CC(=O)C(N)=C(C[C@@H](C)C[C@H](OC)[C@H](O)[C@@H](C)/C=C(\C)[C@@H]1OC(N)=O)C2=O |  | 70% |  |  | 70 | 70 | 70 |
